Results: ChEMBL document CHEMBL2311346, “An unprecedented reversible mode of action of β-lactams for the inhibition of human fatty acid amide hydrolase (hFAAH)” (Eur J Med Chem, 2013)
Active and inactive are the calls of the source. The calls are words filed in the database; no cut-off is given here.

Columns and labels:
[1] = target: T1, Fatty-acid amide hydrolase 1 (Homo sapiens, UniProt O00519); assay: Inhibition of human recombinant FAAH-mediated [3H]AEA hydrolysis after 10 mins by liquid scintillation assay
T1 sequence (O00519 whole entry): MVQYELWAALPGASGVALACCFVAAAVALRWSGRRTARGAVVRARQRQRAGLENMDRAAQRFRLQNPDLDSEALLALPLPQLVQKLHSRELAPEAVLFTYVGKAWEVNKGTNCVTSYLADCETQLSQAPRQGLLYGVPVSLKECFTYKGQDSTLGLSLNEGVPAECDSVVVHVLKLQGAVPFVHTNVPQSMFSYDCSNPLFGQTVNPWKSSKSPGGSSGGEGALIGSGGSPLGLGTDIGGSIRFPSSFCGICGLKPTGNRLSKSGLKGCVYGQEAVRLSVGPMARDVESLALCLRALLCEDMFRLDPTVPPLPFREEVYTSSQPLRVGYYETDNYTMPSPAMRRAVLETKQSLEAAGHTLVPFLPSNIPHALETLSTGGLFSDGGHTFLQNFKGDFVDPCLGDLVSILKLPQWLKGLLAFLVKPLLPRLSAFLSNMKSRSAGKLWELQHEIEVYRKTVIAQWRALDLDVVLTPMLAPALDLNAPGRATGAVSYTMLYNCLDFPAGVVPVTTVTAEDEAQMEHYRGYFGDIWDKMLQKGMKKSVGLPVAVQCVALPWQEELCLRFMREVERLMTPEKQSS
Method in brief: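 Human recombinant FAAH in 10 mM Tris–HCl, 1 mM EDTA, 0.1% BSA, pH 7.4, with compound in DMSO (DMSO controls) and [3H]-AEA (2 µM final), 37 °C for 10 min. Ice-cold chloroform/methanol stop, centrifugation, [3H]-ethanolamine in upper methanol/buffer phase counted by scintillation. Buffer-only blank subtracted; IC50 from three independent experiments.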

[2] = target: T2, Monoglyceride lipase (Homo sapiens) (UniProt Q99685); assay: Inhibition of human recombinant MAGL using [3H]-2-OG as substrate at 1 mM incubated for 30 mins at room temperature followed by incubation at 37 degC for 10 mins by liquid scintillation assay
T2 sequence (whole entry): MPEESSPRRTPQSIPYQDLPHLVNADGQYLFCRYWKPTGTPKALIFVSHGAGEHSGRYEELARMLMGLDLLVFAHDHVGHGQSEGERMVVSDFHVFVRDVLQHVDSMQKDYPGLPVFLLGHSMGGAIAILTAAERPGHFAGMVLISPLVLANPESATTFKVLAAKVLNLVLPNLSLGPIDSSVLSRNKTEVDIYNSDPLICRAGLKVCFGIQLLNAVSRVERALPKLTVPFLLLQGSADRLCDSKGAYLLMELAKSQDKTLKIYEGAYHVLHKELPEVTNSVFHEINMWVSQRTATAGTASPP

Monoglyceride lipase = target: T3, Monoglyceride lipase (Homo sapiens, UniProt Q99685); assay: Inhibition of human recombinant MAGL using [3H]-2-OG as substrate incubated for 30 mins at room temperature followed by incubation at 37 degC for 10 mins by liquid scintillation assay
T3 sequence (Q99685 whole entry): T2 sequence (whole entry)
Method in brief: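 Purified human recombinant MAGL in 10 mM Tris–HCl, 1 mM EDTA, 0.1% BSA, pH 8.0, with compound in DMSO (DMSO controls) and [3H]-2-OG (2 µM final). Preincubated 20 °C for 30 min, then 37 °C for 10 min. Ice-cold chloroform/methanol stop; lower chloroform phase counted by liquid scintillation; buffer-only blank subtracted.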

Homo sapiens = organism: Homo sapiens; assay: Selectivity ratio of IC50 for human recombinant MAGL to IC50 for human recombinant FAAH
[3] = target: T4, Fatty-acid amide hydrolase 1 (Homo sapiens) (UniProt O00519); assay: Competitive reversible inhibition of human recombinant FAAH using [3H]AEA as substrate incubated up to 90 mins by compound dilution method
T4 sequence (whole entry): T1 sequence (O00519 whole entry)
Method in brief: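 Wash-out: human recombinant FAAH (27.5 µg) preincubated 1 h at room temperature with inhibitor or DMSO in 15 µL, at concentrations inhibiting before but not after dilution; diluted 100-fold in assay buffer. Aliquots taken at 0, 30 and 90 min post-dilution, given [3H]-AEA (2 µM final), 37 °C for 30 min; stopped with chloroform/methanol; aqueous phase counted; buffer blank subtracted.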

[4] = target: T4, Fatty-acid amide hydrolase 1 (Homo sapiens); assay: Irreversible inhibition of human recombinant FAAH using [3H]AEA as substrate incubated up to 90 mins by compound dilution method

SMILES | IC50 [1] [nM] | IC50 (Monoglyceride lipase) [nM] | also measured
C=CCNC(=S)N1C[C@@H]([C@@H](C)OC(=O)NCCc2ccccc2)C1=O | 959 |  | inhibition (INH) [2]: 25%
C=CCNC(=O)N1C[C@@H]([C@@H](C)OC(=O)COCc2ccccc2)C1=O | 70.9 | 56800 | 
C=CCOC(=O)N1C[C@@H]([C@@H](C)OC(=O)CCCc2ccccc2)C1=O | 3.65 | 10300 | Ratio IC50 (Homo sapiens): 2800; inhibition [3]: Active
C=CCCC(=O)N1C[C@@H]([C@@H](C)OC(=O)CCCc2ccccc2)C1=O |  | 4060 | 
C=CCCC(=O)N1C[C@@H]([C@@H](C)OC(=O)CCCc2ccncc2)C1=O | 310 |  | 
NC(=O)c1cccc(-c2cccc(OC(=O)NC3CCCCC3)c2)c1 |  |  | inhibition [4]: Active
C=CCCC(=O)N1C[C@@H]([C@@H](C)OC(=O)NCCc2ccccc2)C1=O | 33.2 |  | 
C=CCOC(=O)N1C[C@@H]([C@@H](C)OC(=O)NCCc2ccccc2)C1=O | 12.1 |  | 
C=CCNC(=O)N1C[C@@H]([C@@H](C)OC(=O)CCCc2ccccc2)C1=O | 5.56 | 98400 | Ratio IC50 (Homo sapiens): 18000
O=C(CCCCCCc1ccccc1)c1nc2ncccc2o1 |  |  | inhibition [3]: Active
C=CCNC(=O)N1C[C@@H]([C@@H](C)OC(=O)NCCc2ccccc2)C1=O | 28.6 |  | 
C=CCOC(=O)N1C[C@@H]([C@@H](C)OC(=O)COCc2ccccc2)C1=O | 30.1 |  | 
C=CCNC(=S)N1C[C@@H]([C@@H](C)OC(=O)CCCc2ccccc2)C1=O | 146 |  | inhibition (INH) [2]: 60%
C=CCNC(=S)N1C[C@@H]([C@@H](C)OC(=O)COCc2ccccc2)C1=O | 1040 | 122000 | 
CCCSC(=O)N1C[C@@H]([C@@H](C)OC(=O)CCCc2ccccc2)C1=O | 12.1 | 19000 | inhibition [3]: Active
C=CCCC(=O)N1C[C@@H]([C@@H](C)OC(=O)COCc2ccccc2)C1=O | 30.9 |  | 
